An excerpt weighted towards active compounds, which were near 2.3% of everything screened.
TRPC6 inhibitor: mouse TRPC6 channel inhibitors, primary screen, cell-based, HEK293, membrane potential dye; 1.1% of 310,000 active; AID 2553, 2010; ACh-evoked depolarization; hits give low values; Short transient receptor potential channel 6 (Mus musculus), Q61143; B-score at 10 µM;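 active = B-score under library mean minus 3 SD, initial fluorescence not abnormally high, positive integrated signal ratio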;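 note: B-score derived from integrated fluorescence ratio over the kinetic read; more negative B-score means stronger inhibition of depolarization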
TRPC4 potent: positive allosteric modulators of TRPC4, primary screen, cell-based, mouse TRPC4beta, HEK293 mu-opioid, Fluo-4 calcium; DAMGO EC20, Fluo-4 Ca2+ flux; hits give high values; 0.42% of 310,000 active; B-score at 10 µM; Short transient receptor potential channel 4 (Mus musculus), Q9QUQ5;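 active = B-score of calcium response area above 5 SD of library B-scores, with initial fluorescence ratio within 5 SD of library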;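 note: B-score of integrated fluorescence ratio over time as area under calcium response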
Target sequence (Q9QUQ5 whole entry, looked up): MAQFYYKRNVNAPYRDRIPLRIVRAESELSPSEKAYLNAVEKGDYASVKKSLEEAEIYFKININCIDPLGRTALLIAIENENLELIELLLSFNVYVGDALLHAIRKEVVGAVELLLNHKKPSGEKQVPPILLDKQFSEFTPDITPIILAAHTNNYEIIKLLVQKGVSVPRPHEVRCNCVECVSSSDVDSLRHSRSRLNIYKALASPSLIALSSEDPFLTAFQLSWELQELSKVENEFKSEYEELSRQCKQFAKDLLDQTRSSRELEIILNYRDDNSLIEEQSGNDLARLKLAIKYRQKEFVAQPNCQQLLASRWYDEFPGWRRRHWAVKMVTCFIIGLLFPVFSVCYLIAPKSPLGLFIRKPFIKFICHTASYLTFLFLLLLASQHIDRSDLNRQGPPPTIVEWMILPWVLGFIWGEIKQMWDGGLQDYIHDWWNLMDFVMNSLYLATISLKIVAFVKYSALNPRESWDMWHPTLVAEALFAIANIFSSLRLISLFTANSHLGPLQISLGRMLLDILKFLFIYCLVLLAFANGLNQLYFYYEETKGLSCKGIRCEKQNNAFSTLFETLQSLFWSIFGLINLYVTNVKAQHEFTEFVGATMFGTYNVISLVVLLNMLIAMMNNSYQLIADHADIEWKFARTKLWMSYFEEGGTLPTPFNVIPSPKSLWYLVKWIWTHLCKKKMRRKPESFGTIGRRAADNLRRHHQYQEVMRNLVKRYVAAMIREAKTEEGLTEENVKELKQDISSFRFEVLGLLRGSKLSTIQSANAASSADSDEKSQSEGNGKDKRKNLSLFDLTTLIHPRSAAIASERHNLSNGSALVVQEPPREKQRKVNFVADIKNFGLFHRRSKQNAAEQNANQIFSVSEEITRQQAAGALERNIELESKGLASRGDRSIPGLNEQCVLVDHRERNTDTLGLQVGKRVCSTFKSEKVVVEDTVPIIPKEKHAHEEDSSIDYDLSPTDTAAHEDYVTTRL
TRPC6 activator: mouse TRPC6 channel activators, primary screen, cell-based, HEK293, membrane potential dye; Short transient receptor potential channel 6 (Mus musculus), Q61143; 0.13% of 310,000 active; AID 2550, 2010; HEK293-TRPC6 membrane potential dye fluorescence; hits give high values; B-score at 10 µM;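 active = B-score of the integrated fluorescence ratio above library mean plus 3 SD, and starting fluorescence ratio within library mean plus 5 SD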;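 note: higher score means more depolarization so channel activation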
TRPC4 inh: inhibitors of mouse TRPC4 channel, primary screen, Fluo4 calcium, HEK293 TRPC4beta/mu-opioid cells. DAMGO-evoked Fluo4 calcium flux; hits give low values. B-score at 10 µM. 0.39% of 300,000 active. AID 2247, 2010;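 active = B-score over 3 SD under the library average, no early fluorescence shift, positive overall ratio signal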
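Assay system: HEK293 cells with stable TRPC4beta plus mu-opioid receptor expression; Probe or stimulus: DAMGO in two steps, submaximal then maximal; Dosing: single-point compound dosing; Measured by: Fluo4 calcium-dye fluorescence, kinetic read; Read-out basis: B score from integrated Fluo4 fluorescence ratio.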
TRPC4 act: activators of mouse TRPC4 channel, primary screen, Fluo4 calcium, HEK293 TRPC4beta/mu-opioid cells; Fluo4 calcium fluorescence; hits give high values; B-score at 10 µM; 0.49% of 310,000 active;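 active = B-score above 5 SD of library B-scores, and initial fluorescence ratio not above library mean plus 5 SD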;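 note: positive B-score marks a calcium rise read as TRPC4 activation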
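Test system: HEK293 cells stably co-expressing mouse TRPC4beta and mu-opioid receptor | Schedule: Fluo4 dye loading 45 min at room temperature, 110 s recording | Measured by: Kinetic Fluo4 calcium fluorescence, 5 s baseline at 1 Hz | Evaluation: B score of integrated ratio | Controls: Buffer (low) and maximal DAMGO (high)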
HEK293 TRPC6 ctr: parental HEK293 membrane potential modulation, confirmation, counter-screen for TRPC6 modulator project, cell-based; shares compounds with TRPC6 inhibitor; membrane potential dye fluorescence; membrane potential signal change, % at 10 µM; 51% of 2,400 active;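 active = membrane potential signal moves up or down beyond 5 SD from buffer-only wells, on both duplicate plates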
HEK293 MPD ctr 2: second counter-screen for TRPC6 modulators: effect in parental HEK293 cells. shares compounds with TRPC6 inhibitor. membrane potential dye fluorescence; after compound, maximal acetylcholine stimulation. inhibition, % at 10 µM. 14% of 2,400 active. AID 488926;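 active = membrane potential signal drops by more than 5 SD from the mean control signal, in both duplicate plates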;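 note: plate controls were acetylcholine ECmax control wells for no effect and buffer only wells for full effect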
TRPC4 ctr mod: TRPC4 modulation by TRPC6 hit compounds, confirmation, selectivity assay for TRPC6 modulator project, cell-based, HEK293 TRPC4/mu-opioid, membrane potential dye, mouse | shares compounds with TRPC6 inhibitor | membrane potential fluorescence | percent change from control (negative = decrease, positive = increase), % at 10 µM | 69% of 2,400 active;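 active = membrane potential signal moved up or down beyond 5 SD of buffer control wells, in both duplicate plates, actives on both sides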;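 note: plate controls were assay buffer wells for no effect and DAMGO maximal-effect wells for full effect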
TRPC4/MOR inh 2: second check of whether TRPC6 modulators also affect mouse TRPC4; shares compounds with TRPC6 inhibitor; HEK293 TRPC4/mu-opioid, membrane potential dye fluorescence; stimulated with maximal-effect DAMGO; inhibition, % at 10 µM; 55% of 2,400 active;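 active = drop in membrane potential signal beyond 5 SD of the control wells in both duplicate plates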;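 note: TRPC4 counter screen for TRPC6 hits run under conditions tuned for TRPC6 not TRPC4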
TRPC6 block conf: mouse TRPC6 channel inhibitors, confirmation, HEK293 cells, membrane potential dye, duplicate; ACh-evoked depolarization; AID 488960, 2010; shares compounds with TRPC6 inhibitor; 43% of 3,300 active; inhibition, % at 10 µM;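 active = fluorescence ratio falls more than 5 SD below the full-stimulation control mean, in both duplicate runs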;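 note: integrated fluorescence ratio of peak minus minimum over baseline after agonist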
TRPC6 act conf: mouse TRPC6 channel activators, confirmation, HEK293 cells, membrane potential dye, duplicate | 11% of 2,800 active | activation, % at 10 µM | shares compounds with TRPC6 inhibitor | AID 488961, 2010 | HEK293-TRPC6 membrane potential dye fluorescence, FDSS;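 active = ratio signal rise beyond 5 SD above unstimulated control wells' mean, seen in both duplicate runs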;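 note: plate controls were buffer EC0 wells for no effect and acetylcholine ECmax response for full effect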
* hit, by the source's call; i = inactive; . = no result shown; + = active, no number.

SMILES	TRPC6 inhibitor	TRPC4 potent	TRPC6 activator	TRPC4 inh	TRPC4 act	HEK293 TRPC6 ctr	HEK293 MPD ctr 2	TRPC4 ctr mod	TRPC4/MOR inh 2	TRPC6 block conf	TRPC6 act conf
O=C(CN1C(=O)C2C3CCC(C3)C2C1=O)OCC(=O)c1ccccc1 (stereo not drawn)	i	i	i	i	i	.	.	.	.	.	.
O=C(Nc1cccc(S(=O)(=O)C(F)F)c1)c1ccc(Cl)c(S(=O)(=O)N2CCOCC2)c1	-6.08*	i	i	i	i	i	i	i	i	i	i
CCOc1c(OC)ccc2c3c(c(=O)oc12)CCCC3	i	i	i	i	i	.	.	.	.	.	.
CC(C)(C)C1CCC(=O)N(CCSc2ccccc2)CC1 (stereo not drawn)	-5.21*	i	i	i	i	190.5%*	i	44.0%*	i	i	.
CCc1cccc(C)c1NC(=O)C1CCCN(S(C)(=O)=O)C1 (stereo not drawn)	i	i	i	i	i	.	.	.	.	.	.
COc1ccccc1NC(=O)Nc1nnc(CC(=O)Nc2cccc(C)c2)s1	i	i	i	i	i	.	.	.	.	.	.
O=C1NC(=Nc2ccccc2Cl)S/C1=C\c1cc([N+](=O)[O-])ccc1O	i	i	33.6*	i	82*	+	i	380.0%*	65.0%*	i	657.5%*
CN1CCN(/N=C/c2nc(-c3ccccc3)n3ccccc23)CC1	i	i	i	i	i	.	.	.	.	.	.
Cc1cccc(C)c1NC(=O)CNC(=O)CCC(=O)c1cccs1	i	i	i	i	i	.	.	.	.	.	.
CCOc1cc(/C=N/NC(=O)c2ccccn2)ccc1OC(=O)c1ccc(F)cc1	-5.33*	i	i	i	i	i	i	i	i	i	i
CCC(=O)Nc1cccc(-c2cnc3ccccc3n2)c1	-5.62*	i	i	i	i	i	i	i	i	i	i
CCNc1nc(CN2CCCCC2)nc2scc(-c3ccccc3)c12	-5.83*	i	i	i	i	i	i	i	39.0%*	i	i
CN(C)S(=O)(=O)c1ccc(N2CCCC2)c(C(=O)NNC(=O)COc2ccccc2F)c1	i	i	i	i	i	.	.	.	.	.	.
